# What was measured:
# [1] = test system: Mus musculus; experiment: Antiinflammatory activity, assessed by the carrageenan paw edema test in mice; assay type: functional
# In short: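 Mice dosed orally with compound at 20 mg/kg (reference at 10 mg/kg) in Tween 80/saline 1/99 v/v, 1 h before subplantar 3% w/v carrageenan (0.05 mL) in right hind paw. Paw volumes by plethysmometer at 1, 3 and 5 h; edema values at 3 h. Mean ± SEM, n 6-12; ANOVA with Dunnett's t-test.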
# [2] = species: Mus musculus; experiment: PGE-2 level was assayed in RAW 264.7 macrophages after a 20h stimulation with LPS followed by incubation with compound and arachidonic acid for 2 hr; assay type: functional
# In short: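 RAW 264.7 cells first stimulated with LPS for 20 h, then washed and incubated 2 h with compound plus arachidonic acid. PGE₂ measured to assess COX-2 activity in intact cells.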
# [3] = species: Mus musculus; experiment: PGE-2 levels were assayed in LPS stimulated RAW 264.7 macrophages for 20h in either presence or absence of compound; assay type: functional
# In short: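 Murine RAW 264.7 cells grown in DMEM with 2 mM glutamine, antibiotics and 10% FBS. Cells at 2 × 10⁶/mL exposed to E. coli LPS 1 µg/mL, 37 °C, 20 h, with compound or vehicle. PGE₂ in supernatants by radioimmunoassay. […] Cytotoxicity checked by MTT reduction.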
# [4] = test system: Mus musculus; experiment: PGE-2 levels were assayed in inflamed paw after 5 hr carrageenan paw edema test in mice; assay type: functional
# In short: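 Carrageenan-injected mice (oral compound 1 h prior, Tween 80/saline vehicle) killed by cervical dislocation 5 h after carrageenan. Right hind paws homogenized and PGE₂ measured in homogenates; stomachs handled the same way. Mean ± SEM, n 6-12; ANOVA with Dunnett's t-test.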
# [5] = species: Mus musculus; experiment: Inhibitory activity against LPS stimulated RAW 264.7 macrophages; assay type: functional; conditions: RAW264.7
# In short: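 Murine RAW 264.7 cells grown in DMEM with 2 mM glutamine, antibiotics and 10% FBS. Cells at 2 × 10⁶/mL exposed to E. coli LPS 1 µg/mL, 37 °C, 20 h, with compound or vehicle. PGE₂ in supernatants by radioimmunoassay. Cytotoxicity checked by MTT reduction.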
# [6] = (§1) Inhibition of chemiluminescence generated by hypoxanthine/ xanthine oxidase was determined; parameters: concentration or dose not given beside the values; conditions: concentration not given here
# In short: (§2)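 Cell-free superoxide made by the hypoxanthine/xanthine oxidase system, with chemiluminescence recorded.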
# [7] = species: Homo sapiens; experiment: Percent inhibition of neutrophils (chemiluminescence) was determined at 10 uM concentration in TPA-induced luminol chemiluminescence assay
# [8] = Percentage inhibition of H/XO (chemiluminescence) was determined at 10 uM concentration; in short: as §2
# [9] = species: Homo sapiens; experiment: Percent inhibition of neutrophils (chemiluminescence) was determined at 10 uM concentration; assay type: functional
# In short: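 Purified human neutrophils at 2.5 × 10⁶ cells/mL with luminol 40 µM and TPA 1 µM; chemiluminescence recorded. Compounds tested at 10 µM; mean ± SEM.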
# [10] = as §1; conditions: concentration not given here; in short: as §2
SMILES,Edema [1] [µL],PGE2 Level [2] [ng/mL],PGE2 Level [3] [ng/mL],PGE2 Level [4] [ng/mL],IC50 [5] [nM],inhibition [6] [%],inhibition at 10 µM [7] [%],inhibition [8] [%],inhibition at 10 µM [9] [%],inhibition [10] [%]
CCOC(=O)c1cc2ccccn2/c(=N/c2ccc(F)cc2)n1,103.9,8.9,11.8,82.5,1500,49.6,44.4,,,
CS(=O)(=O)Nc1ccc([N+](=O)[O-])cc1OC1CCCCC1 [NS-398],97.2,2.1,3.7,53,2.1,,,,,
CCOC(=O)c1cc2ccccn2/c(=N/c2ccc(Cl)cc2)n1,102,10.6,8.2,83.3,400,31.3,38.8,,,
CCOC(=O)c1cc2ccccn2/c(=N/c2ccc(C)cc2)n1,92.4,13.5,13.3,71,1700,,,49.1,31.1,
CCOC(=O)c1cc2ccccn2/c(=N/c2ccc(OC)cc2)n1,91.6,9.6,12,78.7,3500,,75.9,93.3,,
[S-]c1nc2ccccc2c2cccc[n+]12,,10.3,16.9,,,,53.7,,,51.6
CCOC(=O)c1cc2ccccn2c(=O)n1,121.9,10.6,16.9,85.4,,26.6,29.9,,,
CCOC(=O)c1cc2ccccn2c(=S)n1,105.2,8.2,12.8,89.7,1700,43.3,51.8,,,
CCOC(=O)c1cc2ccccn2/c(=N/c2ccc(Br)cc2)n1,80.8,9.5,14.8,76.9,,32.2,24.8,,,
CCOC(=O)c1cc2ccccn2/c(=N/c2ccccc2)n1,82.2,11,10.9,70.6,,,,57.1,52.3,
